Measured values reported in ChEMBL document CHEMBL1131129, “Geometrically and conformationally restrained cinnamoyl compounds as inhibitors of HIV-1 integrase: synthesis, biological evaluation, and molecular modeling” (J Med Chem, 1998).

Experiments:
MT4 = experiment: Compound concentration required to reduce the exponential growth of MT-4 cells by 50%; format: functional; conditions: Homo sapiens
Method in brief: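 Lymphoid MT-4 cells in suspension culture, grown at 37 °C under 5% CO2 in RPMI 1640 with 10% FCS, penicillin G and streptomycin, and checked for mycoplasma. Compounds were dissolved in DMSO as a 200 mM stock, then diluted. Cytotoxicity was read as viability of mock-infected cells by MTT. The CC50 is the concentration reducing exponential cell growth by 50%.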

KB = experiment: Compound concentration required to reduce the exponential growth of KB cells by 50%; format: functional; conditions: Homo sapiens
Homo sapiens = species: Homo sapiens; experiment: Fold increase in protein-linked DNA breaks (PLDB) with respect to untreated controls.; format: functional
Method in brief: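 KB cells labeled with [14C]thymidine (0.75 μCi/mL) for 48 h, trypsinized, resuspended at 3×10^5/mL, preincubated 1 h at 37 °C. […] Protein-linked DNA breaks quantified by K-SDS coprecipitation after SDS lysis, needle shearing, 65 °C incubation and 100 mM KCl precipitation. Expressed relative to untreated controls.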

[1] = molecular target: T1, Human immunodeficiency virus type 1 integrase (Human immunodeficiency virus 1, UniProt Q7ZJM1); experiment: (§1) Compound concentration required to reduce HIV-1 Integrase 3'-processing activity by 50%
T1 sequence (Q7ZJM1 whole entry): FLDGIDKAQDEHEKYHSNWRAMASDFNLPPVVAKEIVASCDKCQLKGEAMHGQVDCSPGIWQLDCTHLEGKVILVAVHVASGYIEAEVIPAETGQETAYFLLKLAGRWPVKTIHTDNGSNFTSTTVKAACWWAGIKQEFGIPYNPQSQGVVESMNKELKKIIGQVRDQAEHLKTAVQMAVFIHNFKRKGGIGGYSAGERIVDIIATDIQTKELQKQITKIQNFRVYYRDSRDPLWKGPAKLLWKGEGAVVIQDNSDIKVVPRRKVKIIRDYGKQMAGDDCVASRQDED

[2] = molecular target: T1, Human immunodeficiency virus type 1 integrase; experiment: as §1; remark: listed apart in the source
Method in brief: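 His-tagged HIV-1 IN expressed in E. coli BL21(DE3), Ni-purified with 5 mM CHAPS. Released GT dinucleotide recovered by DEAE filtration and counted. Mean of three independent determinations.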

Compound `COc1cc([C@@H]2c3cc4c(cc3[C@@H](O[C@@H]3O[C@@H]5CO[C@@H](C)O[C@H]5[C@H](O)[C@H]3O)[C@H]3COC(=O)[C@H]23)OCO4)cc(OC)c1O` [ETOPOSIDE] has a CC50 (MT4) of 0.08 µM and a CC50 (KB) of 0.1 µM.
Work on `CC[C@@]1(O)C(=O)OCc2c1cc1n(c2=O)Cc2cc3ccccc3nc2-1` [CAMPTOTHECIN] yielded a CC50 (MT4) of 0.01 µM, a CC50 (KB) of 0.006 µM and a Fold increase (Homo sapiens) of 3.5. It also gave an IC50 ([1]; read-out: IC50) of over 100000 nM.
Compound `COc1ccc(/C=C/C(=O)/C=C(O)/C=C/c2ccc(OC)c(OC)c2)cc1OC` has a CC50 (MT4) of 4.1 µM, a CC50 (KB) of 2 µM and a Fold increase (Homo sapiens) of 1.4. The IC50 ([1]; read-out: IC50) was over 100000 nM.
`O=C(/C=C/c1ccc(O)c(O)c1)/C=C/c1ccc(O)c(O)c1` was tested, and the CC50 (MT4) was 38 µM, the CC50 (KB) was 21 µM and the Fold increase (Homo sapiens) was 1.1. It also gave an IC50 ([1]; read-out: IC50) of 600 nM.
`O=C1/C(=C/c2ccc(O)c(O)c2)Cc2ccccc21` gave a CC50 (MT4) of 5.5 µM, a CC50 (KB) of 9.2 µM and an IC50 [2] of 86 µM. For the same compound, the Fold increase (Homo sapiens) was 5.1.
Work on `O=C1/C(=C/c2ccc(O)c(O)c2)CNC/C1=C\c1ccc(O)c(O)c1` yielded a CC50 (MT4) of 21 µM, a CC50 (KB) of 32 µM and a Fold increase (Homo sapiens) of 1.4. For the same compound, the IC50 ([1]; read-out: IC50) was 200 nM.
`O=C(/C=C/c1ccc(O)cc1)/C=C/c1ccc(O)cc1` gave a CC50 (MT4) of 1.6 µM, a CC50 (KB) of 7.4 µM and a Fold increase (Homo sapiens) of 1.1. The IC50 ([1]; read-out: IC50) was over 100000 nM.
In the case of `O=C1/C(=C/c2ccc(O)c(O)c2)CC/C1=C\c1ccc(O)c(O)c1`, the CC50 (MT4) is reported as 15 µM, the CC50 (KB) is reported as 17 µM and the Fold increase (Homo sapiens) is reported as 4. For the same compound, the IC50 ([1]; read-out: IC50) was 1000 nM.
For `O=C(/C=C(O)/C=C/c1ccccc1)/C=C/c1ccccc1`, the CC50 (MT4) was 41 µM, the CC50 (KB) was 29 µM and the Fold increase (Homo sapiens) was 0.8. For the same compound, the IC50 ([1]; read-out: IC50) was over 100000 nM.
Work on `O=C(/C=C/c1ccc(O)c(O)c1)c1ccc(O)cc1` yielded a CC50 (MT4) of 4.4 µM, a CC50 (KB) of 5.9 µM and a Fold increase (Homo sapiens) of 1.6. It also gave an IC50 ([1]; read-out: IC50) of 1300 nM.
`O=C(/C=C/c1ccc(O)cc1)c1ccc(O)cc1O` [ISOLIQUIRITIGENIN] gave a CC50 (MT4) of 7.4 µM, a CC50 (KB) of 12 µM and a Fold increase (Homo sapiens) of 1.7. The IC50 ([1]; read-out: IC50) was over 100000 nM.
For `Nc1nc[nH]n1` [AMITROLE], the CC50 (MT4) was 100 µM, the CC50 (KB) was 100 µM and the Fold increase (Homo sapiens) was 1.1. For the same compound, the IC50 [1] was 0.17 µg/mL.
`O=C(/C=C/c1ccc(O)cc1)CC(=O)/C=C/c1ccc(O)cc1` [BISDEMETHOXYCURCUMIN] was tested, and the CC50 (MT4) was 13 µM, the CC50 (KB) was 8.5 µM and the Fold increase (Homo sapiens) was 0.9. The IC50 ([1]; read-out: IC50) was over 100000 nM.
In the case of `O=C1/C(=C/c2ccc(O)c(O)c2)CSC/C1=C\c1ccc(O)c(O)c1`, the CC50 (MT4) is reported as 4 µM, the CC50 (KB) is reported as 3.9 µM and the Fold increase (Homo sapiens) is reported as 1.1. The IC50 ([1]; read-out: IC50) was 200 nM.
In the case of `O=C1/C(=C/c2ccc(O)c(O)c2)CCC/C1=C\c1ccc(O)c(O)c1`, the CC50 (MT4) is reported as 7.4 µM, the CC50 (KB) is reported as 8.9 µM and the Fold increase (Homo sapiens) is reported as 1.4. It also gave an IC50 ([1]; read-out: IC50) of 900 nM.
`O=C(/C=C/c1ccc(O)c(O)c1)c1ccccc1` gave a CC50 (MT4) of 1.7 µM, a CC50 (KB) of 3.1 µM and a Fold increase (Homo sapiens) of 1.3. For the same compound, the IC50 ([1]; read-out: IC50) was 2300 nM.
Work on `COc1ccc(/C=C/C(=O)/C=C/c2ccc(OC)c(OC)c2)cc1OC` yielded a CC50 (MT4) of 4.1 µM, a CC50 (KB) of 6.7 µM and a Fold increase (Homo sapiens) of 1.1. It also gave an IC50 ([1]; read-out: IC50) of over 100000 nM.
Work on `O=C(/C=C/c1ccc(O)c(O)c1)c1ccc(O)cc1O` [BUTEIN] yielded a CC50 (MT4) of 5.3 µM, a CC50 (KB) of 9.1 µM and a Fold increase (Homo sapiens) of 2.2. The IC50 ([1]; read-out: IC50) was 20000 nM.
`O=C(/C=C/c1ccc(O)c(O)c1)c1cccc(C(=O)/C=C/c2ccc(O)c(O)c2)c1` was tested, and the CC50 (MT4) was 5 µM, the CC50 (KB) was 5.8 µM and the Fold increase (Homo sapiens) was 1.2. For the same compound, the IC50 ([1]; read-out: IC50) was 800 nM.
With `O=C(/C=C/c1ccc(O)c(O)c1)CCc1ccccc1` the CC50 (MT4) was 15 µM, the CC50 (KB) was 30 µM and the Fold increase (Homo sapiens) was 1. It also gave an IC50 ([1]; read-out: IC50) of over 100000 nM.
`O=C(/C=C(O)/C=C/c1ccc(O)c(O)c1)/C=C/c1ccc(O)c(O)c1` showed a CC50 (MT4) of 17 µM, a CC50 (KB) of 4.1 µM and a Fold increase (Homo sapiens) of 1.1. For the same compound, the IC50 ([1]; read-out: IC50) was 700 nM.
With `COc1cc(/C=C2\CCC/C(=C\c3ccc(O)c(OC)c3)C2=O)ccc1O` [CYCLOVALONE] the CC50 (MT4) was 2.4 µM, the CC50 (KB) was 6.7 µM and the Fold increase (Homo sapiens) was 1.8. For the same compound, the IC50 ([1]; read-out: IC50) was over 100000 nM.
For `COc1cc(/C=C/C(=O)CC(=O)/C=C/c2ccc(O)c(OC)c2)ccc1O` [CURCUMIN], the CC50 (MT4) was 7.4 µM, the CC50 (KB) was 16 µM and the Fold increase (Homo sapiens) was 1. It also gave an IC50 ([1]; read-out: IC50) of 30000 nM.
Work on `O=C1C(=Cc2ccc(O)c(O)c2)C(=O)c2ccccc21` yielded a CC50 (MT4) of 32 µM, a CC50 (KB) of 50 µM and a Fold increase (Homo sapiens) of 2. The IC50 ([1]; read-out: IC50) was 3000 nM.
Work on `COc1cc(/C=C/C(=O)/C=C/c2ccc(O)c(OC)c2)ccc1O` yielded a CC50 (MT4) of 1.4 µM, a CC50 (KB) of 8.5 µM and a Fold increase (Homo sapiens) of 1.2. For the same compound, the IC50 ([1]; read-out: IC50) was 37000 nM.
For `O=C(/C=C/c1ccc(O)cc1)c1cccc(C(=O)/C=C/c2ccc(O)cc2)c1`, the CC50 (MT4) was 35 µM, the CC50 (KB) was 22 µM and the Fold increase (Homo sapiens) was 1.2. The IC50 ([1]; read-out: IC50) was 30000 nM.
`O=C1/C(=C/c2ccc(O)c(O)c2)COC/C1=C\c1ccc(O)c(O)c1` was tested, and the CC50 (MT4) was 10 µM, the CC50 (KB) was 15 µM and the Fold increase (Homo sapiens) was 0.9. For the same compound, the IC50 ([1]; read-out: IC50) was 200 nM.
